Test results taken from ChEMBL document CHEMBL1154449, “Synthesis, characterization and in vitro antibacterial activity of thiourea and urea derivatives of steroids” (2008).
≈ marks a conversion by molar mass, not a printed value.

Key:
[1] = system: Escherichia coli; experiment: Antibacterial activity against Escherichia coli at 30 ug/disk after 18 hrs at 36 degC by disk diffusion method; format: functional; settings: read-out: IZ
Outline: (§1)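 Disk diffusion. Strains were subcultured in BHI for 18 h at 37 °C, then suspended in saline by McFarland to about […] CFU/mL. The suspension was mixed with sterile antibiotic agar at 40 °C and poured onto plates, and 6.0 mm paper disks were applied. Test compound stock was made in DMSO and diluted to several concentrations applied to disks. Chloramphenicol disks served as positive control and DMSO disks as negative control. Inhibition zone (mm) was read after 18 h at 36 °C.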

[2] = system: Staphylococcus aureus; experiment: Antibacterial activity against Staphylococcus aureus at 30 ug/disk after 18 hrs at 36 degC by disk diffusion method; format: functional; settings: read-out: IZ
Outline: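 S. aureus subcultured in BHI medium 18 h at 37 °C, then suspended in saline per McFarland protocol; suspension mixed with sterile antibiotic agar at 40 °C and poured as plates. Paper disks (6.0 mm) loaded with DMSO-dissolved compound at graded concentrations; chloramphenicol disk positive control, DMSO disk negative control. Inhibition zone diameter (mm) read after 18 h at 36 °C.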

[3] = system: Streptococcus pyogenes; experiment: Antibacterial activity against Streptococcus pyogenes at 30 ug/disk after 18 hrs at 36 degC by disk diffusion method; format: functional; settings: read-out: IZ; outline: as §1
[4] = system: Salmonella typhimurium; experiment: Antibacterial activity against Salmonella Typhimurium at 30 ug/disk after 18 hrs at 36 degC by disk diffusion method; format: functional, Salmonella enterica subsp. enterica serovar Typhimurium; settings: Salmonella enterica, read-out: IZ; outline: as §1
[5] = system: Staphylococcus aureus; experiment: Antibacterial activity against Staphylococcus aureus at 1 mg/disk after 18 hrs at 36 degC by disk diffusion method; format: functional; outline: as §1
[6] = system: Salmonella typhimurium; experiment: Antibacterial activity against Salmonella Typhimurium at 1 mg/disk after 18 hrs at 36 degC by disk diffusion method; format: functional, Salmonella enterica subsp. enterica serovar Typhimurium; outline: as §1
[7] = system: Escherichia coli; experiment: Antibacterial activity against Escherichia coli at 1 mg/disk after 18 hrs at 36 degC by disk diffusion method; format: functional; outline: as §1
[8] = system: Staphylococcus aureus; experiment: Antibacterial activity against Staphylococcus aureus after 18 hrs at 37 degC by microdilution method; format: functional; settings: in the assay text read “macrodilution” for “microdilution”
[9] = system: Streptococcus pyogenes; experiment: Antibacterial activity against Streptococcus pyogenes after 18 hrs at 37 degC by microdilution method; format: functional; settings: in the assay text read “macrodilution” for “microdilution”
[10] = system: Escherichia coli; experiment: Antibacterial activity against Escherichia coli after 18 hrs at 37 degC by microdilution method; format: functional
[11] = system: Salmonella typhimurium; experiment: Antibacterial activity against Salmonella Typhimurium after 18 hrs at 37 degC by microdilution method; format: functional, Salmonella enterica subsp. enterica serovar Typhimurium; settings: Salmonella enterica, in the assay text read “macrodilution” for “microdilution”
[12] = system: Streptococcus pyogenes; experiment: Antibacterial activity against Streptococcus pyogenes at 1 mg/disk after 18 hrs at 36 degC by disk diffusion method; format: functional; outline: as §1

Compound: O=C(N[C@H](CO)[C@H](O)c1ccc([N+](=O)[O-])cc1)C(Cl)Cl [CHLORAMPHENICOL]
- zone of inhibition at 30 µg/disc [1]: 20 mm
- zone of inhibition at 30 µg/disc [2]: 21 mm
- zone of inhibition at 30 µg/disc [3]: 22.2 mm
- zone of inhibition at 30 µg/disc [4]: 25.2 mm

Compound: CC(C)CCC[C@@H](C)[C@H]1CC[C@H]2[C@@H]3CC=C4C[C@@H](O)CC[C@]4(C)[C@H]3CC[C@]12C [CHOLESTEROL]
- inhibition zone (IZ) [5]: 9.2 mm
- inhibition zone (IZ) [6]: 8.2 mm
- inhibition zone (IZ) [7]: 9 mm
- MIC [8]: 512 µg/mL (≈ 1320 µM)
- MIC [9]: 512 µg/mL (≈ 1320 µM)
- MIC [10]: 512 µg/mL (≈ 1320 µM)
- MIC [11]: 512 µg/mL (≈ 1320 µM)
- inhibition zone (IZ) [12]: 7.8 mm

Compound: CC[C@H](/C=C/[C@@H](C)[C@H]1CC[C@H]2[C@@H]3C4=C[C@]5(C[C@@H](Cl)CC[C@]5(C)[C@H]3CC[C@]12C)NC(=O)N4)C(C)C
- inhibition zone (IZ) [5]: 16.8 mm
- inhibition zone (IZ) [6]: 14.4 mm
- inhibition zone (IZ) [7]: 14.8 mm
- MIC [8]: 64 µg/mL (≈ 131 µM)
- MIC [9]: 128 µg/mL (≈ 263 µM)
- MIC [10]: 128 µg/mL (≈ 263 µM)
- MIC [11]: 128 µg/mL (≈ 263 µM)
- inhibition zone (IZ) [12]: 15.2 mm

Compound: CC[C@H](/C=C/[C@@H](C)[C@H]1CC[C@H]2[C@@H]3C4=C[C@]5(C[C@@H](OC(C)=O)CC[C@]5(C)[C@H]3CC[C@]12C)NC(=O)N4)C(C)C
- inhibition zone (IZ) [5]: 14.4 mm
- inhibition zone (IZ) [6]: 15.2 mm
- inhibition zone (IZ) [7]: 16.3 mm
- MIC [8]: 64 µg/mL (≈ 125 µM)
- MIC [9]: 128 µg/mL (≈ 251 µM)
- MIC [10]: 64 µg/mL (≈ 125 µM)
- MIC [11]: 128 µg/mL (≈ 251 µM)
- inhibition zone (IZ) [12]: 12.4 mm

Compound: CC[C@H](/C=C/[C@@H](C)[C@H]1CC[C@H]2[C@@H]3C4=C[C@]5(C[C@@H](OC(C)=O)CC[C@]5(C)[C@H]3CC[C@]12C)NC(=S)N4)C(C)C
- inhibition zone (IZ) [5]: 22.5 mm
- inhibition zone (IZ) [6]: 19.4 mm
- inhibition zone (IZ) [7]: 23.4 mm
- MIC [8]: 32 µg/mL (≈ 60.7 µM)
- MIC [9]: 64 µg/mL (≈ 121 µM)
- MIC [10]: 32 µg/mL (≈ 60.7 µM)
- MIC [11]: 32 µg/mL (≈ 60.7 µM)
- inhibition zone (IZ) [12]: 21.6 mm

Compound: CC[C@H](/C=C/[C@@H](C)[C@H]1CC[C@H]2[C@@H]3C4=C[C@]5(C[C@@H](Cl)CC[C@]5(C)[C@H]3CC[C@]12C)NC(=S)N4)C(C)C
- inhibition zone (IZ) [5]: 19.7 mm
- inhibition zone (IZ) [6]: 18.7 mm
- inhibition zone (IZ) [7]: 20.7 mm
- MIC [8]: 64 µg/mL (≈ 127 µM)
- MIC [9]: 64 µg/mL (≈ 127 µM)
- MIC [10]: 32 µg/mL (≈ 63.6 µM)
- MIC [11]: 32 µg/mL (≈ 63.6 µM)
- inhibition zone (IZ) [12]: 23.2 mm
